# procasp7 counter: procaspase-7 activators, primary screen, counter-screen for procaspase-3 activator project, biochemical, absorbance, HTS, human. Caspase-7 (Homo sapiens), P55210. recombinant procaspase-7, Ac-DEVD-pNA absorbance 405 nm; D23A/D198A/D206A triple mutant, cannot self-cleave; scale: DMSO 0, 5 µM enzyme 100. activation, % at 8.5 µM. actives 0.093% (n = 330,000). AID 463210, 2010;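 active = percent activation above the screen-wide mean plus 3 SD, cut at about 25% in these data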
#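 Assay system – Uncleavable procaspase-7 mutant enzyme · Quantity – 2 µM procaspase-7 mutant as dispensed · Times – 1 h preincubation, 2 h reaction · Dosing – single nominal 8.5 µM compound dose, 0.8% DMSO final · Buffer or medium – Zinc-free 50 mM HEPES buffer, pH 7.4, with NaCl and Triton X-100 · Detection – Epi-absorbance of released pNA at 405 nm, two timepoints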
# CHT block: inhibitors of human choline transporter CHT | High affinity choline transporter 1 (Homo sapiens), Q9GZV3 | CHT-expressing cells, membrane potential dye, choline response; active compounds read low | B-score at 10 µM | actives 0.86% (n = 310,000);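 active = B-score over 3 SD under the library average, and starting fluorescence ratio not unusually high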;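 note: choline stimulus applied at its EC90 after an EC20 pre-addition; B-score computed on integrated fluorescence ratio after choline addition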
# Target sequence (Q9GZV3 whole entry, looked up): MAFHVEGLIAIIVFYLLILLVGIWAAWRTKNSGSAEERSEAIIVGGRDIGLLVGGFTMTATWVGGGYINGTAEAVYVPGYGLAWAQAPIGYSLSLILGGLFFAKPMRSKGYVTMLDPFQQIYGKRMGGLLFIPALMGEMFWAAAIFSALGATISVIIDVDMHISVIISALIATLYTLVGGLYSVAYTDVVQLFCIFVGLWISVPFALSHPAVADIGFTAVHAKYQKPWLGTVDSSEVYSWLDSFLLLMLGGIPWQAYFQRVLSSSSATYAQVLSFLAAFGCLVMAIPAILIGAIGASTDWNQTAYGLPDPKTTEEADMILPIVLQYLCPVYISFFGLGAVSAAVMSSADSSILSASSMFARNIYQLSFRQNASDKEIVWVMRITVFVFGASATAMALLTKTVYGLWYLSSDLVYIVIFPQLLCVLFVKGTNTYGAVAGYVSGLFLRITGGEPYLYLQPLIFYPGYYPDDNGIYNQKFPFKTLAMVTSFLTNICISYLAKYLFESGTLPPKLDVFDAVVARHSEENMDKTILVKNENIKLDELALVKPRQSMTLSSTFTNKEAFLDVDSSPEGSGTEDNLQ
# CHT allo act: CHT positive allosteric modulators, primary screen, cell-based, membrane potential dye, choline EC20; High affinity choline transporter 1 (Homo sapiens), Q9GZV3; CHT-expressing cells; active compounds read high; LV-AA mutant CHT in HEK293 cells; actives 0.49% (n = 310,000); B-score at 10 µM;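 active = initial fluorescence not abnormally high and integrated response B-score, plate-corrected, over 3 SD above library mean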
# procasp3 activ: activators of human procaspase-3 D3A mutant, primary screen, biochemical, absorbance, PC-3 D3A mutant, single concentration; Caspase-3 (Homo sapiens), P42574; recombinant procaspase-3 D3A, Ac-DEVD-pNA absorbance 405 nm; activation, % at 8.5 µM; actives 0.11% (n = 330,000); AID 463141, 2010;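 active = activation above the mean of all tested compounds plus 3 SD, cut at about 21% in these data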;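 note: 0% = DMSO alone and 100% = DMSO wells spiked with extra 5 µM PC-3 D3A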
#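 Test system: Procaspase-3 D3A mutant, all three cleavage aspartates alanine | Dosing: Single dose, 8.5 µM nominal compound, 0.8% DMSO | Schedule: 1 h preincubation, 2 h reaction | Technique: 405 nm absorbance of p-nitroaniline, reads at 0 and 120 min | Repeats: One well per compound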
# CHT block conf: CHT inhibitors, confirmation, cell-based, membrane potential dye, duplicate | shares compounds with CHT block | CHT-expressing cells, choline membrane potential dye; LV-to-AA substituted CHT, HEK293 cells | CHT activity remaining % of control (active compounds read low), % at 10 µM | actives 70% (n = 2,400);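 active = choline transporter activity left, mean of duplicates at 10 µM, below buffer-only control mean minus 3 SD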;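 note: depolarization triggered by choline at its EC90 following an EC20 pre-addition; 0% = hemicholinium-3 full block and 100% = buffer-only control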
# HEK293 CHT ctr: membrane potential effects in parental HEK293, counter-screen for CHT inhibitor project, cell-based, membrane potential dye; membrane potential ratio readout (active if shifted either direction beyond buffer ±3SD; no single direction) at 10 µM; choline response; active = decrease or increase beyond buffer ±3SD; actives 4% (n = 2,400); shares compounds with CHT block; AID 493222, 2011;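 note: parental cells lack the transporter so any hit is non-specific; ratio is peak minus trough fluorescence over baseline after EC90 choline challenge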
# The depositor's hits bear a star; i = inactive; x = no result given. Sampled rows, rich in hits. Any-hit rate of the full collection: about 1.3%.
SMILES,procasp7 counter,CHT block,CHT allo act,procasp3 activ,CHT block conf,HEK293 CHT ctr
CCCNC(=O)COCc1cc(-c2ccc3c(c2)OCO3)on1,-4.5,i,i,-10.7,x,x
CCN(CC(=O)Nc1cccc(OC)c1)c1ncnc2sc(C)c(C)c12,3.4,-5.48*,i,0.1,68.8%*,i
O=C(CSc1ccc2ccccc2c1)Nc1ccncc1,0.0,-6.05*,i,3.5,52.2%*,i
CCCN(C(=O)c1cc(S(=O)(=O)N(C)c2ccc(OCC)cc2)ccc1C)C1CCS(=O)(=O)C1 (stereo unspecified),1.5,x,x,-6.0,x,x
COc1ccc(/C=C/C(=O)Oc2cc(O)cc(O)c2)cc1,-7.0,-6.6*,i,13.2,i,i
O=C(N/N=C/c1cn[nH]c1-c1ccc(Cl)cc1)c1ccc([N+](=O)[O-])cc1,-0.1,-5.11*,i,-2.1,59.5%*,i
O=C(COc1ccc(-c2ccccc2)cc1)NNC(=O)NC1CCCCC1,5.0,i,i,2.1,x,x
CCCCc1ccc(NC(=O)CSc2nc(=O)n(CCCN3CCOCC3)c3c2CCC3)cc1,-2.5,-7.94*,i,-14.2,21.3%*,i
CCNCc1cc(Br)c(OCC(=O)Nc2ccccc2)c(OC)c1,2.1,i,i,-1.0,x,x
Cc1cc(C)c(C#N)c(SCc2ccccc2)n1,9.9,i,i,-3.1,x,x
CNC(=O)COC(=O)c1ccccc1Nc1ccccc1,11.7,i,i,-1.8,x,x
COc1ccc(CNc2nc(NCc3ccc(OC)cc3)n(S(C)(=O)=O)n2)cc1,5.1,i,i,-0.2,x,x
Cc1noc(NS(=O)(=O)c2ccc(NC(=O)c3ccccc3NS(=O)(=O)c3ccc(F)cc3)cc2)c1C,4.3,x,x,6.5,x,x
Cc1ccc(S(=O)(=O)Oc2cccc(/C=N/n3cnnc3)c2)cc1,3.2,-10.4*,i,-5.2,55.8%*,i
COc1cccc(C2=NOC(C(=O)Nc3cccnc3Cl)C2)c1OC (stereo unspecified),-4.5,-11.1*,i,-1.9,i,i
CCOc1cc(/C=C2\N=C(SCC)SC2=O)cc([N+](=O)[O-])c1OC(C)=O,-21.4,i,i,-4.3,x,x
C=CCn1cc(C(=O)NCCCN(CC)CC)c(=O)c2cc(S(=O)(=O)N3CCC(C)CC3)ccc21,3.5,-8.56*,i,2.3,25.7%*,i
CN(CC(=O)Nc1cccc(F)c1)C(=O)c1ccccc1Sc1ccccc1C#N,-5.3,x,x,-0.7,x,x
CS(=O)(=O)N(CC(O)Cn1c2ccccc2c2ccccc21)c1ccccc1 (stereo unspecified),-1.9,i,i,7.4,i,i
CCCCONc1ncnc2nonc12,-8.2,i,i,1.6,x,x
O=C(NCCC1=CCCCC1)c1ccc(-n2cncn2)c([N+](=O)[O-])c1,-3.4,i,i,0.2,x,x
CC1CCN(S(=O)(=O)c2ccc3c(c2)c(=O)c(C(=O)N2CCOCC2)cn3C)CC1,-1.4,i,i,3.3,x,x
COc1cc(C2Nc3ccc4ncccc4c3C3=C2C(=O)CCC3)ccc1O (stereo unspecified),3.5,-6.22*,i,9.6,i,i
CCCCN1CCc2c1nc1ccc(Br)cc1c2N,6.2,-5.56*,i,3.2,50.7%*,i
Nc1c(C(=O)NCCN2CCOCC2)c2nc3ccccc3nc2n1CCc1ccccc1F,4.4,-7.84*,i,1.2,29.8%*,i
SMILES,procasp7 counter,CHT block,CHT allo act,procasp3 activ,CHT block conf,HEK293 CHT ctr
CCN1CCN(c2cc(C)c3cc(NC(=S)N4CCN(c5ccccc5)CC4)ccc3n2)CC1,-2.3,i,i,-10.0,x,x
COc1ccc(C(=O)NC2CCCCC2)cc1OC1CCN(C(C)C)CC1,-4.2,-7.74*,i,7.7,9.8%*,i
O=C(Cc1ccc(S(=O)(=O)N2CCOCC2)s1)Nc1ccc(N2CCOCC2)cc1,8.1,-5.12*,i,1.7,i,i
COc1ccc(C(=O)Nc2nc(CC(=O)NCCc3ccccc3)cs2)cc1,-13.7,-5.15*,i,-15.1,i,i
CCCCNC(=O)CSc1nc2cc3c(cc2c(=O)n1CCC(=O)NCCc1ccc(OC)c(OC)c1)OCO3,-2.8,i,i,-2.8,x,x
CC(=O)c1ccc(-c2ccc(C(=O)N(C)Cc3nc4ccccc4c(=O)[nH]3)o2)cc1,4.0,x,x,-3.3,x,x
CCN1CCN(c2cc(C)c3cc(NC(=S)N4CCC5(CC4)OCCO5)ccc3n2)CC1,-22.1,-5.02*,i,-7.0,39.6%*,i
O=C(Nc1ccccc1)N1CCCC(c2nc(-c3ccc(F)cc3)no2)C1 (stereo unspecified),7.1,-5.85*,i,-2.7,i,i
O=C(Nc1ccc(Cl)cc1)Nc1ccc2c(c1)N1CCN=C1S2,2.6,i,i,2.9,x,x
CSC1=NS(=O)(=O)c2c(C)nn(C)c2S1,-35.5,-8.03*,i,-29.8,29.1%*,i
CC(CNC(=O)c1ccc(OC2CCN(Cc3ccccn3)CC2)cc1)c1ccccc1 (stereo unspecified),10.2,-11.9*,i,-5.5,10.4%*,i
CCOCCCn1c(=NC(C)=O)c(C#N)cc2c(=O)n3ccccc3nc21,-4.7,i,i,-6.2,x,x
CCCS(=O)(=O)N1CCCC(C(=O)c2ccccc2OC)C1 (stereo unspecified),4.0,i,i,-0.3,x,x
Cc1ccc(S(=O)(=O)Oc2cccc(/C=N/Nc3ccc(C(=O)O)cc3)c2)cc1,-9.3,i,i,-8.0,x,x
NC(=O)CC(NC(=O)c1ccc(Br)cc1)c1ccc(N2CCCCCC2)c([N+](=O)[O-])c1 (stereo unspecified),-3.6,-7.74*,i,-4.2,58.6%*,i
Cc1cccc(C)c1NC(=O)CN(C)C(=O)COc1cccc2c1OC(C)(C)C2,10.7,i,i,-0.5,x,x
N#Cc1cc2c(ccc3ccccc32)oc1=O,6.5,i,i,3.0,x,x
O=[N+]([O-])c1ccc(-[n+]2nc(-c3ccccc3)nn2-c2ccccc2)cc1,6.3,i,i,-0.6,x,x
O=c1c2ccccc2[nH]c(=S)n1CCN1CCCCC1,-4.5,-11.6*,i,0.2,40.2%*,i

# Screening results as filed in PubChem BioAssay.
